From ChEMBL document CHEMBL3112565, “Identification of small molecule sphingomyelin synthase inhibitors” (Eur J Med Chem, 2014)
Values belong to the molecule of their own block, whether it stands above or below them. Active and inactive are the calls of the source. No cut-off for these calls is given here.

What was measured:
[1] = target: T1, Phosphatidylcholine:ceramide cholinephosphotransferase 2 (Homo sapiens, UniProt Q8NHU3); assay: Inhibition of SMS2 (unknown origin) expressed in H5 insect cells using C6-NBD-Cer as substrate after 1 hr
T1 sequence (Q8NHU3 whole entry): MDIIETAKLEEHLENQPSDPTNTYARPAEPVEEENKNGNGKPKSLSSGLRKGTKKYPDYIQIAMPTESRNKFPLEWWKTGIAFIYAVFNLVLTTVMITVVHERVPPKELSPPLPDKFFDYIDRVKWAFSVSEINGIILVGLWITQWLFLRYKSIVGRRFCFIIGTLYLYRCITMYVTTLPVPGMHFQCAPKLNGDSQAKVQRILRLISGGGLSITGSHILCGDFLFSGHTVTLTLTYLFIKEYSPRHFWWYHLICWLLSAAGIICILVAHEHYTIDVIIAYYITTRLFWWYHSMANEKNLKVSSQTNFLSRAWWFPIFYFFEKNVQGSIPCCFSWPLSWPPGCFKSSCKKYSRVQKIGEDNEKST
Procedure, shortened: (§1)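 SMS2 came from homogenate of H5 insect cells overexpressing it, prepared at 50 mg pellet/mL in 0.25 M sucrose, 50 mM Tris-HCl pH 7.4, 1 mM EDTA and spun at 12,000 rpm for 10 min. The enzyme (2 µg total protein) was preincubated with inhibitor for 30 min at 37 °C in 10 mM HEPES pH 7.4, 3 mM MnCl2, 0.3% BSA. Reaction was started with 1.01 mM C6-NBD-Cer plus DMPC in DMSO and run 1 h at 37 °C. Product was quantified by HPLC as for SMS.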

[2] = target: T1, Phosphatidylcholine:ceramide cholinephosphotransferase 2; assay: Inhibition of SMS2 (unknown origin) expressed in H5 insect cells using C6-NBD-Cer as substrate at 100 uM after 1 hr; procedure, shortened: as §1
[3] = Inhibition of sphingomyelin synthase (unknown origin); parameters: species or system Homo sapiens
[4] = Cytotoxicity against human HuH7 cells assessed as cell viability after 17 hrs by MTT assay; assay type: cell-based, Huh-7
Procedure, shortened: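 Huh-7 cells exposed to a range of concentrations for 17 h, then viability read by MTT. CC50 is the concentration giving 50% inhibition relative to vehicle (0.25% DMSO). Quintuplicate samples; mean of at least two independent tests.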

Mus musculus [5] = assay: Inhibition of sphingomyelin synthase in ICR mouse assessed as decrease of sphingomyelin level in plasma at 6 mg/kg, ip after 2 hrs; assay type: functional, organism-based; parameters: dose 6 mg/kg
Procedure, shortened: (§2)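 Female ICR mice (about 25 g), n=5 per group, received 150 µg (6 mg/kg) in 15 µL DMSO plus 185 µL PBS pH 7.4, given i.v. or i.p.; controls got vehicle i.v. Blood was taken from the eye after 2 h and frozen in liquid nitrogen. Plasma ceramide and sphingomyelin were measured by mass spectrometry. Groups compared by Student's t-test.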

Mus musculus [6] = assay: Inhibition of sphingomyelin synthase in ICR mouse assessed as decrease of sphingomyelin level in plasma at 6 mg/kg, iv after 2 hrs; assay type: functional, organism-based; parameters: dose 6 mg/kg; procedure, shortened: as §2
Mus musculus [7] = assay: Inhibition of sphingomyelin synthase in ICR mouse assessed as increase of ceramide level in plasma at 6 mg/kg, ip after 2 hrs; assay type: functional, organism-based; parameters: dose 6 mg/kg; procedure, shortened: as §2
Mus musculus [8] = assay: Inhibition of sphingomyelin synthase in ICR mouse assessed as increase of ceramide level in plasma at 6 mg/kg, iv after 2 hrs; assay type: functional, organism-based; parameters: dose 6 mg/kg; procedure, shortened: as §2
[9] = Inhibition of sphingomyelin synthase in ICR mouse liver homogenates using C6-NBD-Cer as substrate after 2 hrs; assay type: tissue-based
Procedure, shortened: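 Enzyme was the 12,000 rpm supernatant of ICR mouse liver homogenized at 300 mg/mL in 0.25 M sucrose, 50 mM Tris-HCl pH 7.4, 1 mM EDTA; 2 µg protein per assay. Preincubated with inhibitor 30 min at 37 °C in 10 mM HEPES pH 7.4, 3 mM MnCl2, 0.3% BSA. C6-NBD-ceramide and DMPC were then added and the reaction ran 2 h at 37 °C before ethanol quench. C6-NBD-SM was measured by C18 HPLC with fluorescence detection (ex 475/em 525 nm). IC50 from five inhibitor concentrations, triplicate, log[inhibitor] vs response fit.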

[10] = target: Sphingomyelin synthase (Mus musculus); assay: Inhibition of SMS in ICR mouse liver homogenate using C6-NBD-Cer as substrate after 2 hrs
[11] = Inhibition of sphingomyelin synthase (unknown origin) by cell based assay; settings: Homo sapiens
[12] = Half life in saline solution at 24 degC; assay type: ADME

- IC50 [2]: Not Active
SMILES: c1ccc(COc2ccccc2CNc2ccccc2)cc1

- IC50 [9]: 24.5 µM
- IC50 [1]: 13.5 µM
SMILES: N#CC(Nc1ccccc1)c1ccccc1OCc1ccccc1 (centres undefined)
- CC50 at 17 h [4]: 245 µM
- inhibition (Mus musculus [5]): Active
- inhibition (Mus musculus [6]): Active
- inhibition (Mus musculus [7]): Active
- inhibition (Mus musculus [8]): Active

- IC50 [9]: 196 µM
- IC50 [1]: 80.5 µM
SMILES: N#CC(Nc1ccc(C(N)=O)cc1)c1ccccc1OCc1ccccc1 (centres undefined)

- IC50 [9]: 90.8 µM
- IC50 [1]: 15.8 µM
SMILES: N#CC(Nc1ccccc1Cl)c1ccccc1OCc1ccccc1 (centres undefined)

- IC50 [1]: 67.2 µM
SMILES: Cc1ccccc1NC(C#N)c1ccccc1OCc1ccccc1 (centres undefined)

- IC50 [1]: 20.3 µM
SMILES: N#Cc1ccccc1NC(C#N)c1ccccc1OCc1ccccc1 (centres undefined)

- IC50 [2]: Not Active
SMILES: COc1cccc(NC(C#N)c2ccccc2OCc2ccccc2)c1 (centres undefined)

- IC50 [2]: Not Active
SMILES: c1ccc(COc2ccccc2C(Nc2ccccc2)c2nnn[nH]2)cc1 (centres undefined)

- IC50 [1]: 27.4 µM
SMILES: N#CC(Nc1ccccc1[N+](=O)[O-])c1ccccc1OCc1ccccc1 (centres undefined)

- IC50 [1]: 135 µM
SMILES: NC(=O)C(Nc1ccccc1)c1ccccc1OCc1ccccc1 (centres undefined)

- IC50 [1]: 24.4 µM
SMILES: N#CC(Nc1ccc(O)cc1)c1ccccc1OCc1ccccc1 (centres undefined)

- IC50 [1]: 19 µM
SMILES: N#CC(Nc1ccccc1O)c1ccccc1OCc1ccccc1 (centres undefined)

- IC50 [1]: 50.7 µM
SMILES: N#CC(Nc1ccccc1)c1cccc(OCc2ccccc2)c1 (centres undefined)

- IC50 [9]: 35.8 µM
- IC50 [1]: 12.4 µM
SMILES: COc1ccccc1NC(C#N)c1ccccc1OCc1ccccc1 (centres undefined)

The remaining lines, values behind:

SMILES: N#CC(NCc1ccco1)c1ccccc1OCc1ccccc1 (centres undefined)
- IC50 [1]: 71 µM

SMILES: COc1ccc(NC(C#N)c2ccccc2OCc2ccccc2)cc1 (centres undefined)
- IC50 [1]: 48.1 µM

SMILES: O=C(C(c1ccccc1)c1ccccc1)N1CCN(CC(O)COc2cccc3ncccc23)CC1 (centres undefined)
- IC50 [3]: > 500 µM

SMILES: Cc1cccc(C)c1NC(C#N)c1ccccc1OCc1ccccc1 (centres undefined)
- IC50 [1]: 31.5 µM

SMILES: Cc1ccc(NC(C#N)c2ccccc2OCc2ccccc2)cc1 (centres undefined)
- IC50 [1]: 20.8 µM

SMILES: N#CC1c2ccccc2OC(c2ccccc2O)N1c1ccccc1 (centres undefined)
- IC50 [10]: 75 µM

SMILES: N#CC(Nc1cccnc1)c1ccccc1OCc1ccccc1 (centres undefined)
- IC50 [1]: 35 µM

SMILES: N#CC(Nc1ccccc1)c1ccccc1 (centres undefined)
- IC50 [2]: Not Active

SMILES: S=C(S)OC1CC2CC1C1CCCC21 (centres undefined)
- IC50 [9]: 402 µM
- IC50 [1]: 224 µM
- EC50 [11]: 90 µM
- IC50 [3]: 375 µM

SMILES: N#CC(Nc1ccc(Cl)cc1)c1ccccc1OCc1ccccc1 (centres undefined)
- IC50 [9]: 93.9 µM
- IC50 [1]: 22.5 µM

SMILES: S=C(OC1CC2CC1C1CCCC21)[S][K] (centres undefined)
- half-life [12]: 19.5 min

SMILES: N#CC(Nc1ccccc1)c1ccc(OCc2ccccc2)cc1 (centres undefined)
- IC50 [2]: Not Active
